Assay outcomes (PubChem)
Hits are enriched below; roughly 5.5% of the tested compounds scored in any of these assays.
STAT3 blocker: inhibitors of IL-6 induced STAT3 signaling; inhibition, % at 5.5 µM; AID 862; U3A cells, IL-6 STAT3-luciferase reporter, luminescence; host cell line lacks STAT1; hit rate 0.89% among 190,000;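 active = inhibition above the mean inhibition across all screened compounds plus 3 SD, cut at about 44% in these data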;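 note: 0% = DMSO only wells and 100% = 100 µM nifuroxazide control wells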
STAT1 inh: reduces IFN-gamma driven STAT1 reporter signal; NIH 3T3 STAT1-luciferase reporter, luminescence; inhibition, % at 5.5 µM; hit rate 0.35% among 200,000; AID 920;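 active = inhibition above a set limit, the mean inhibition across all tested compounds plus 3 SD, cut at about 34% in these data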;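 note: 0% = IFN-gamma with DMSO and 100% = IFN-gamma with 300 µM nifuroxazide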
KCC2 mod: modulates chloride dependent transport by human KCC2; KCC2 cells, thallium flux FluoZin-2 fluorescence; B-score of Tl+ flux slope (higher = more flux/activation; lower = inhibition) at 10 µM; hit rate 2.2% among 190,000; AID 1456;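 active = thallium flux slope and its plate-corrected score both differing from the plate sample mean at a set confidence after two filtering rounds, in either direction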;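 note: slope of fluorescence scaled to starting intensity during 10 to 20 s after thallium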
Target sequence (Q9H2X9 whole entry, looked up): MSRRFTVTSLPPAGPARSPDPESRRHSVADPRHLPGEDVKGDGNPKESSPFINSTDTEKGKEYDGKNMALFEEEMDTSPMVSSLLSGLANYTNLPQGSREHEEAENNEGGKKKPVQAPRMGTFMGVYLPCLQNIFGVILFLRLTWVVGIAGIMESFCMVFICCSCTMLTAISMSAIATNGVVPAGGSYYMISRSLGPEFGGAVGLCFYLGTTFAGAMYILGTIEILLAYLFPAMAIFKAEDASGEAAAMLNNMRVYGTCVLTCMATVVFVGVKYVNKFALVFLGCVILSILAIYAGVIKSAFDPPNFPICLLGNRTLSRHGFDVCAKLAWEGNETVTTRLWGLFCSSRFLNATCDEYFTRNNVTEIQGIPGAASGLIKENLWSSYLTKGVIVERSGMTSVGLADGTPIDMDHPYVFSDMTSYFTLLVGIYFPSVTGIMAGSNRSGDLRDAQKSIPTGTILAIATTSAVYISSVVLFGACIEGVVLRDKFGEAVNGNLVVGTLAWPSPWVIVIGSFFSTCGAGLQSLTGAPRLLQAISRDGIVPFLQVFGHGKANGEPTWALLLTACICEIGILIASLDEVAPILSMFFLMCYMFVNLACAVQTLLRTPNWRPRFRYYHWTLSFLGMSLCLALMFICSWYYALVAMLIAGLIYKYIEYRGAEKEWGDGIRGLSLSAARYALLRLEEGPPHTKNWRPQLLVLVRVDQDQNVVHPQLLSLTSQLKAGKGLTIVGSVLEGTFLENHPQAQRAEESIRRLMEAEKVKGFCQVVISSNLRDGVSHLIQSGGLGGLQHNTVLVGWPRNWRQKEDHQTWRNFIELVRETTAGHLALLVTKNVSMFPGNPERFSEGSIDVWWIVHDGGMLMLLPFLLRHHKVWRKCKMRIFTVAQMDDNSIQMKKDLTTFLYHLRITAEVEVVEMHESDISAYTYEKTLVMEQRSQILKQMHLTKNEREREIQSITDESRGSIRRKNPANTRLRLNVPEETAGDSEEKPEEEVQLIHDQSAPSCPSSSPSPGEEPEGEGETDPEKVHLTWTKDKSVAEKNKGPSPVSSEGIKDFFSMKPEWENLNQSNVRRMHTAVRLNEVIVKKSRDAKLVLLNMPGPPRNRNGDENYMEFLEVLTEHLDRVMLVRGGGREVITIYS
HSV augment: increases HSV replication in cells; hit rate 0.005% among 220,000; maximum fold increase; HSV replication augmentation in cells, fold increase; AID 1956; in the data active = maximum fold increase above about 1.5; inconclusive = no clear call, values can overlap the other calls; tested in PC3 cells
STAT3 act: activators of IL-6 induced STAT3 signaling | hit rate 0.91% among 190,000 | U3A cells, IL-6 STAT3-luciferase reporter, luminescence; 100% = signal with IL-6 EC80 alone | activation (% of control), % at 5.6 µM | AID 871;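 active = activation above the screen-wide mean of compound activation plus 3 SD, cut at about 130% in these data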;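 note: 0% = background luminescence of wells with medium and substrate only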
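Material: human STAT1-deficient U3A cells with stable STAT3-luciferase reporter / Probe or stimulus: IL-6 stimulus at 33 ng/mL final / Schedule: 1 h compound pre-exposure, 6 h IL-6 stimulation, 37 °C / Technique: luminescence / Read-out basis: percent of IL-6-only median luminescence / Control set: IL-6-only high control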
STAT1 act: increases IFN-gamma driven STAT1 reporter signal | NIH 3T3 STAT1-luciferase reporter, luminescence; 100% = IFN-gamma alone, no compound | activation (% of control), % at 5.5 µM | hit rate 2.6% among 200,000;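 active = activation above the screen-wide mean activation plus 3 SD, cut at about 130% in these data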;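 note: raw ratio to IFN-gamma control signal so 100% means no change and 0% no light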
KCC2 secondary: KCC2 (human) modulation, secondary assay; shares compounds with KCC2 mod; HEK293-KCC2, thallium flux, FluoZin2 fluorescence; hits give high values; normalised thallium flux (F/F0 slope) at 10 µM; hit rate 15% among 3,700; AID 1713;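 active = thallium flux slope above the same plate's solvent-only control mean plus 3 SD; inconclusive = the two replicate wells disagree; inactive = no significant difference from solvent-only control wells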
KCC2 bumet counter: bumetanide-insensitive thallium flux in KCC2 cells with ouabain, counter-screen; normalized thallium flux at 10 µM; hit rate 49% among 3,700; HEK293-KCC2 + bumetanide/ouabain, thallium flux FluoZin2; hits give high values; shares compounds with KCC2 mod; AID 1714;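 active = thallium entry rate above the same plate's blocked-transporter control wells by more than 3 SD; inconclusive = the two repeat wells disagree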;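 note: raw slope of fluorescence over initial fluorescence between 10 and 20 s after thallium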
KCC2 secondary2: KCC2 (human) modulation, second secondary assay | shares compounds with KCC2 mod | HEK293-KCC2, thallium flux FluoZin2 fluorescence; actives lie on both sides; F/F0 rise rate, 10–20 s post-thallium | normalized thallium flux at 10 µM | hit rate 23% among 3,700 | AID 1715;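 active = thallium flux slope more than 3 SD above or below the plate's solvent-only control mean, mostly below; inconclusive = the two repeat wells disagreed; inactive = no significant shift from solvent-only controls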;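 note: raw slope with 0.1% DMSO as baseline and bumetanide as block control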
HEK293 Tl flux: counter-screen for KCC2 modulators: effect in parental HEK293 cells; hit rate 46% among 3,700; AID 1716; thallium flux rate (normalised fluorescence) at 10 µM; shares compounds with KCC2 mod; thallium flux FluoZin2, ouabain; baseline-ratio fluorescence slope, 10–20 s after thallium;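 active = thallium flux rate significantly above the same plate's solvent-only control wells, beyond their mean plus 3 SD; inconclusive = the two replicate wells gave conflicting results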
KCC2 retest ouab: confirmation of human KCC2 modulators with ouabain. shares compounds with KCC2 mod. HEK293-KCC2, thallium flux FluoZin2 fluorescence; bidirectional: low = inhibitor, high = activator. raw Tl+ flux slope (below DMSO = inhibition, above = activation) at 10 µM. AID 1717. hit rate 48% among 3,700;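 active = thallium flux slope beyond 3 SD from same-plate DMSO control mean in most replicates, usually higher, sometimes lower; inconclusive = repeat tests gave conflicting results; inactive = no significant difference from controls in most replicates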;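 note: slope of initial-normalized fluorescence between seconds 10 and 20 after thallium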
HEK counter2: counter-screen for KCC2 modulators: effect in parental HEK293 cells; AID 1718; thallium flux FluoZin-2 fluorescence slope; hit rate 33% among 3,700; shares compounds with KCC2 mod; thallium flux slope at 10 µM;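 active = thallium flux slope above the same plate's solvent-control mean plus 3 SD in both duplicate wells; inconclusive = duplicate wells that disagreed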;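 note: run without ouabain in cells lacking the KCC2 cotransporter; slope of fluorescence scaled to its starting value between 10 and 20 s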
* = called active by the depositor.

`N#Cc1nc(Cc2cccc3ccccc23)oc1NCc1ccc(F)cc1` gave STAT3 blocker 3, STAT1 inh -5, KCC2 mod -2.8, HSV augment inactive, STAT3 act 100 and STAT1 act 105.
For Cc1nc(NC(=S)NC(=O)c2ccccc2)sc1C the results were KCC2 mod 46*, HSV augment inactive, KCC2 secondary 0.015*, KCC2 bumet counter 0.06*, KCC2 secondary2 0.034, HEK293 Tl flux 0.028*, KCC2 retest ouab 0.037* and HEK counter2 0.013*.
Screening CC(/C=C1\SC(=S)N(C(C(=O)O)C(C)C)C1=O)=C\c1ccccc1 (centres undefined) returned STAT3 blocker 2, STAT1 inh 0, KCC2 mod -3.3*, HSV augment inactive, STAT3 act 101, STAT1 act 98, KCC2 secondary 0.0057, KCC2 bumet counter 0.0047, KCC2 secondary2 0.025*, HEK293 Tl flux 0.0068, KCC2 retest ouab inconclusive and HEK counter2 0.011.
c1ccc(-c2nc(CSc3n[nH]c(-c4cccs4)n3)cs2)cc1 was read as STAT3 blocker -18, STAT1 inh -1, KCC2 mod -3.8*, HSV augment inactive, STAT3 act 117, STAT1 act 101, KCC2 secondary 0.0063, KCC2 bumet counter 0.0045, KCC2 secondary2 0.024*, HEK293 Tl flux 0.0067, KCC2 retest ouab 0.016 and HEK counter2 0.01.
For CCOc1ccc(S(=O)(=O)NCCSCc2ccco2)cc1 the results were STAT3 blocker 2, STAT1 inh 1, HSV augment inactive, STAT3 act 103, STAT1 act 99, KCC2 secondary 0.019, KCC2 bumet counter 0.0044, KCC2 secondary2 0.027, HEK293 Tl flux 0.0069, KCC2 retest ouab 0.015 and HEK counter2 0.011.
For CCCN(CC1CC1)C(=S)NC(=O)c1ccc(S(=O)(=O)N2CCOCC2)cc1 the results were STAT3 blocker 9, STAT1 inh -6, KCC2 mod 5.6*, HSV augment inactive, STAT3 act 99, STAT1 act 104, KCC2 secondary 0.018, KCC2 bumet counter 0.019*, KCC2 secondary2 0.033, HEK293 Tl flux 0.017*, KCC2 retest ouab 0.024* and HEK counter2 0.018*.
C/C(=N\NC(=S)Nc1c(C)cccc1C)c1cc2ccccc2o1 was read as STAT3 blocker 17, STAT1 inh -3, KCC2 mod 8.6*, HSV augment inactive, STAT3 act 89, STAT1 act 103, KCC2 secondary 0.0064, KCC2 bumet counter 0.012*, KCC2 secondary2 0.031, HEK293 Tl flux 0.017*, KCC2 retest ouab inconclusive and HEK counter2 0.013*.
For O=C1c2cccc3c(Nc4ccccc4Cl)c([N+](=O)[O-])cc(c23)C(=O)N1CCO the results were STAT3 blocker 8, STAT1 inh 7, KCC2 mod -2.1, HSV augment inactive, STAT3 act 99 and STAT1 act 94.
`COc1ccc(C2C(C#N)=C(N)Oc3c2c(-c2ccccc2)nn3-c2ccccc2)c(OC)c1OC` (centres undefined) gave STAT3 blocker 2, STAT1 inh 3, KCC2 mod 0.58, HSV augment inactive, STAT3 act 99 and STAT1 act 96.
For CC(C)Oc1ccc(CCNC(=O)CC2C(=O)NCCN2C)cc1 (centres undefined) the results were KCC2 mod 0.45 and HSV augment inactive.
`CCOC(=O)Cc1csc(NC(=S)NC(=O)c2ccc(F)cc2)n1` gave STAT3 blocker 8, STAT1 inh -3, KCC2 mod 11*, STAT3 act 100, STAT1 act 103, KCC2 secondary 0.0072, KCC2 bumet counter 0.039*, KCC2 secondary2 0.041*, HEK293 Tl flux 0.03*, KCC2 retest ouab 0.046* and HEK counter2 0.02*.
For Cc1cccc2cc(CN(Cc3cccnc3)C(=O)c3cccs3)c3nnnn3c12 the results were STAT3 blocker 4, STAT1 inh 2, HSV augment inactive, STAT3 act 102 and STAT1 act 98.
For Cc1ccc(S(=O)(=O)NCc2ccc(C(=O)N3CCN(Cc4ccccc4)CC3)cc2)cc1 the results were STAT3 blocker 31, STAT1 inh -2, KCC2 mod -2.6*, HSV augment inactive, STAT3 act 73, STAT1 act 102, KCC2 secondary 0.0061, KCC2 bumet counter inconclusive, KCC2 secondary2 0.027*, HEK293 Tl flux 0.0072, KCC2 retest ouab inconclusive and HEK counter2 0.01.
ON/C=N/C(=S)Nc1ncc(C(F)(F)F)cc1Cl was read as STAT3 blocker 13, STAT1 inh -7, KCC2 mod 25*, HSV augment inactive, STAT3 act 93, STAT1 act 103, KCC2 secondary 0.008, KCC2 bumet counter 0.052*, KCC2 secondary2 0.058*, HEK293 Tl flux 0.048*, KCC2 retest ouab 0.052* and HEK counter2 inconclusive.
Screening Cc1nc(N2CCN(C(=O)c3ccc(Cl)cc3)CC2)c(C#N)c2c1COC(C)(C)C2 returned STAT3 blocker 17, STAT1 inh 1, KCC2 mod -1.7, HSV augment inactive, STAT3 act 88, STAT1 act 101, KCC2 secondary 0.0063, KCC2 bumet counter 0.0042, KCC2 secondary2 0.028, HEK293 Tl flux inconclusive, KCC2 retest ouab 0.017 and HEK counter2 0.011.
Screening CC(C)c1ccc(NC(=S)NNC(=O)c2cccnc2)cc1 returned STAT3 blocker 0, STAT1 inh -18, KCC2 mod -0.92, HSV augment inactive, STAT3 act 105 and STAT1 act 116.
O=C1CC(c2cc([N+](=O)[O-])ccc2Cl)c2c(ccc3ccccc23)N1 (centres undefined) was read as STAT3 blocker -2, STAT1 inh 6, KCC2 mod 0.53, HSV augment inactive, STAT3 act 104 and STAT1 act 95.
`COc1cc(/C=C2\SC(=S)N(NS(=O)(=O)c3ccc(C)cc3)C2=O)cc(OC)c1OC` gave KCC2 mod 7.8*, HSV augment inactive, KCC2 secondary 0.009, KCC2 bumet counter 0.022*, KCC2 secondary2 0.03, HEK293 Tl flux 0.014*, KCC2 retest ouab 0.021 and HEK counter2 0.011.
